pIC50: −log10 of the molar value. Values belong to the molecule of their own block, whether it stands above or below them.
What was measured:
[1] = target: T1, Polyunsaturated fatty acid 5-lipoxygenase (Rattus norvegicus) (UniProt P12527); assay: Inhibitory activity against 5-lipoxygenase in RBL-1 cells at a concentration 40 uM.; assay type: cell-based
T1 sequence (whole entry): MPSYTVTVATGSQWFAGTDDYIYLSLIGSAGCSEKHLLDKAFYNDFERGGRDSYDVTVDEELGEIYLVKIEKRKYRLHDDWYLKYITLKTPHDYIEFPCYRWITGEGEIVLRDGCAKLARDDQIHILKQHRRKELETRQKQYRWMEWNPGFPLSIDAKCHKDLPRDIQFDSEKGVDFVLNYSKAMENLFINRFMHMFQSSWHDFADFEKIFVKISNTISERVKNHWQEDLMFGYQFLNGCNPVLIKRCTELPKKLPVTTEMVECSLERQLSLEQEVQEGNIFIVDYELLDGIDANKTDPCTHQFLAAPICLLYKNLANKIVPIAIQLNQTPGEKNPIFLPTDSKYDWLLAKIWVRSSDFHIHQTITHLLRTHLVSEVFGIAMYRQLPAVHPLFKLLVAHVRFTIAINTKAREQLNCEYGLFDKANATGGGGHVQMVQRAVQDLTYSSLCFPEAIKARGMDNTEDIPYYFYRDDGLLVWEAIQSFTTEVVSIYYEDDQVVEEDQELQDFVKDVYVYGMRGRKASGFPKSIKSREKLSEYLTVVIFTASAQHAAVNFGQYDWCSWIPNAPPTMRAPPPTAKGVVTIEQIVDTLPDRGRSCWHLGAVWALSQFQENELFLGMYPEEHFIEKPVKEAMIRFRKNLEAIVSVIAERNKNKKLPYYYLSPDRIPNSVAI
Summary of the method: (§1)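 Enzyme source was a 100000g supernatant of RBL-1 cells (2.5 × 10^6 cell equivalents). It was preincubated 5 min at 25 °C with compound or vehicle (2% DMSO) in 0.5 mL of 50 mM KH2PO4, 50 µM ATP, pH 7.0, then substrate was added. Inhibition was taken as the ratio of substrate remaining without versus with inhibitor. IC50 was obtained by linear regression of % inhibition against log concentration.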

[2] = target: T2, Polyunsaturated fatty acid 5-lipoxygenase (Rattus norvegicus, UniProt P12527); assay: Inhibition of 5-lipoxygenase in rat RBL-1 cells; assay type: cell-based
T2 sequence (P12527 whole entry): T1 sequence (whole entry)
Summary of the method: as §1, with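 “It” for “Enzyme source was a 100000g supernatant of RBL-1 cells (2.5 × 10^6 cell equivalents). It”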

[3] = target: T1, Polyunsaturated fatty acid 5-lipoxygenase (Rattus norvegicus); assay: Inhibitory activity against 5-lipoxygenase in RBL-1 cells at 40 uM concentration; assay type: cell-based; summary of the method: as §1
[4] = In vitro methemoglobin Induction at 10e-4 M in lysed human red blood cells; assay type: functional
Summary of the method: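 Human red blood cells were lysed, and conversion of their hemoglobin to methemoglobin was followed spectrophotometrically in vitro.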

[5] = Inhibition of 12-HETE mammalian lipoxygenase at a concentration 20 uM; assay type: functional
Summary of the method: (§2)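 Enzyme source was a 100000g supernatant from human polymorphonuclear cells isolated to 95% purity. It was preincubated with or without compound for 10 min at 20 °C in phosphate-buffered saline (pH 8.3) with 0.5 mM MgCl2. The reaction was started with 120 μM arachidonic acid and stopped with citric acid after 5 min. Products were detected by UV at 272 and 232 nm, with PGB2 as internal standard.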

[6] = Inhibition of 5-HETE mammalian lipoxygenase at a concentration 20 uM; assay type: functional; summary of the method: as §2
[7] = Inhibition of LTB4 mammalian lipoxygenase at a concentration 20 uM; assay type: functional; summary of the method: as §2
[8] = Potentiation of 15-HETE mammalian lipoxygenase at a concentration 20 uM; assay type: functional; summary of the method: as §2
Mus musculus [9] = species on record: Mus musculus; assay: In vitro inhibition of zymosan stimulated release of Leukotriene C4 from intact mouse peritoneal macrophages; assay type: functional
Summary of the method: (§3)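 Mouse peritoneal macrophages collected by lavage, isolated by adherence and kept in Dulbecco's modified Eagle medium. Cells were pretreated with compound for 60 min, then challenged with opsonized zymosan. LTC4 in cell-free supernatant was measured by radioimmunoassay 3 h after challenge.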

Mus musculus [10] = assay: Inhibition of 5-lipoxygenase in vivo by the measurement of LTC4 release after intraperitoneal 15 min pretreatment (45 min challenge) of mice with a dose of 20 mg/kg; assay type: functional; conditions: ip
[11] = target: T1, Polyunsaturated fatty acid 5-lipoxygenase (Rattus norvegicus); assay: Inhibitory activity against 5-lipoxygenase in RBL-1 cells at a concentration 40 uM; assay type: cell-based; summary of the method: as §1
[12] = Inhibition of 15-HETE mammalian lipoxygenase at a concentration 20 uM; assay type: functional; summary of the method: as §2
Mus musculus [13] = species on record: Mus musculus; assay: In vitro inhibition of zymosan-stimulated release of Leukotriene C4 from intact mouse peritoneal macrophages following 60-min pretreatment/[…]; assay type: functional; summary of the method: as §3

inhibition [1]: 45%
Structure (SMILES): CCCCCCCCC#CC/C=C\C=C\Sc1ccccc1C(=O)OC

pIC50 [2]: 5.14
Structure (SMILES): CCCCCCCC/C=C\C/C=C\C=C\SCCCC(=O)O

inhibition [1]: 21%
Structure (SMILES): CCCCCCCCC#CC/C=C\C=C\Sc1ccc(C(=O)OC)cc1

inhibition [3]: 32%
Structure (SMILES): CC#CC/C=C\C=C\SCCCC(=O)OC

pIC50 [2]: 5.21
inhibition [5]: 0%
inhibition [6]: 58%
inhibition [7]: 60%
Potentiation [8]: 20%
pIC50 (Mus musculus [9]): 4.66
Structure (SMILES): CCCCCCCC/C=C\C/C=C\C=C\SCCCC(=O)OC
Induction [4]: <3%
inhibition in vivo at 20 mg/kg (Mus musculus [10]): 80%

inhibition [11]: 47%
Structure (SMILES): CCCCCCCC/C=C\C/C=C\C=C\SCCC(=O)OC

inhibition [5]: 58%
inhibition [12]: 30%
inhibition [6]: 68%
inhibition [7]: 65%
Structure (SMILES): CC1=NN(CCOc2ccc3ccccc3c2)C(=O)C1 [NAFAZATROM]
Induction [4]: <3%

pIC50 [2]: 4.66
pIC50 (Mus musculus [13]): < 4.22
Structure (SMILES): CCCCCCCCCCC/C=C\C=C\SCCCC(=O)OC
Induction [4]: <3%
inhibition in vivo at 20 mg/kg (Mus musculus [10]): 10%

Structure (SMILES): NC1=NN(c2cccc(C(F)(F)F)c2)CC1 [BW-755C]
Induction [4]: 17%

pIC50 [2]: < 4.70
Structure (SMILES): COc1ccc2c(c1)c(CC(=O)O)c(C)n2C(=O)c1ccc(Cl)cc1 [INDOMETHACIN]

Reference: ChEMBL document CHEMBL1124740, “Design, synthesis, and 5-lipoxygenase-inhibiting properties of 1-thio-substituted butadienes” (J Med Chem, 1990)
